In brackets after ≈: the same amount, converted by molar mass.
What was measured:
[1] = tested on: MRC5; experiment: Minimum inhibitory concentration required to reduce cytopathogenicity of Herpes Virus-1 (HSV-1) in MRC -5 cells by 50%.; assay type: functional; conditions: Homo sapiens
How it was run: (§1)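 Plaque reduction: confluent monolayers (HSV-2 in Vero, HSV-1 in MRC-5) infected and overlaid with nutrient agarose holding doubling drug dilutions. Plaques counted after 5 days as % of control, plotted against log concentration, and IC50 read from the plot.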

[2] = tested on: MRC5; experiment: Minimum inhibitory concentration required to reduce cytopathogenicity of Varicella Zoster Virus (VZV) in MRC-5 cells by 50%.; assay type: functional; conditions: Homo sapiens
[3] = tested on: Vero; experiment: Minimum inhibitory concentration required to reduce cytopathogenicity of Herpes Virus-2 (HSV-2) in vero cells by 50%.; assay type: functional; conditions: Chlorocebus sabaeus; how it was run: as §1
[4] = tested on: MRC5; experiment: Minimum inhibitory concentration required to reduce cytopathogenicity of cytomegalovirus (CMV) in MRC-5 cells by 50%.; assay type: functional; conditions: Homo sapiens
How it was run: (§2)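 MRC-5 monolayers in 24-well panels, infected after 24 h and overlaid with 0.5% indubiose A37 medium containing drug at 10 and 100 µM. After 5 days, giant cells (plaques) stained with methylene blue and examined microscopically.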

[5] = Maximum plasma level was measured in mice.; assay type: ADME, organism-based; conditions: mouse, read-out: Max plasma level
[6] = tested on: MT4; experiment: Minimum inhibitory concentration required to reduce cytopathogenicity of human immunodeficiency virus-1 (HIV-1) in MT-4 cells by 50%; No activity below ID50 observed; assay type: functional, cell-based
[7] = Half life was measured in mice.; assay type: ADME, organism-based; conditions: mouse, in vivo
[8] = tested on: Vero; experiment: Inhibitory dose required to reduce the viability of vero cells by 50%; assay type: functional, Chlorocebus sabaeus
[9] = tested on: MT4; experiment: Inhibitory dose required to reduce the viability of MT-4 cells by 50%; assay type: functional, Homo sapiens
How it was run: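 Mock-infected MT-4 cells on the same plate as the HIV test, drug at 100, 10, 1 and 0.1 µM, triplicate wells. Growth inhibition assessed after 5 days by MTT uptake into viable cells, acidified propan-2-ol extraction and spectrophotometric reading.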

[10] = tested on: Mus musculus; experiment: Toxicity of compound was measured after ip administration to mice.; assay type: organism-based; conditions: in vivo
[11] = tested on: MRC5; experiment: Minimum inhibitory concentration required to reduce cytopathogenicity of Cytomegalovirus Virus (CMV) in MRC-5 cells by 50%.; assay type: functional; conditions: Homo sapiens; how it was run: as §2

Row | SMILES | MIC50 [1] [µM] | MIC50 [2] [µM] | MIC50 [3] [µM] | MIC50 [4] [µM] | Cmax [5] [µM] | MIC50 [6] | half-life [7] [h] | ID50 [8] [µM] | ID50 [9] [µM] | Toxicity [10] [mg/kg] | MIC50 [11] [µM]
1 | Cc1cn([C@H]2C[C@H](O)[C@@H](CO)S2)c(=O)[nH]c1=O [4'-THIOTHYMIDINE] | 0.37 (≈ 0.0956 µg/mL) | 10 (≈ 2.58 µg/mL) | 2.3 (≈ 0.594 µg/mL) | 0.98 (≈ 0.253 µg/mL) | > 35 | No activity | 1 | 7.1 | 1 | > 40 | 
2 | O=c1[nH]c(=O)n([C@H]2C[C@H](O)[C@@H](CO)S2)cc1/C=C/Br | 0.6 (≈ 0.21 µg/mL) | 0.08 (≈ 0.0279 µg/mL) | 10 (≈ 3.49 µg/mL) |  | > 50 | No activity | 2 | > 500 | > 500 | > 40 | 
3 | Cc1cn(C2CC(N=[N+]=[N-])C(CO)S2)c(=O)[nH]c1=O (stereo not given) | > 100 |  | > 100 |  |  | No activity |  | > 100 | > 100 |  | 
4 | O=c1[nH]c(=O)n([C@H]2C[C@H](O)[C@@H](CO)O2)cc1/C=C/Br [BRIVUDINE] | 0.03 (≈ 0.00999 µg/mL) | 0.02 (≈ 0.00666 µg/mL) | 12 (≈ 4 µg/mL) |  |  |  |  | > 500 |  |  | > 100
5 | O=c1[nH]c(=O)n([C@@H]2C[C@H](O)[C@@H](CO)S2)cc1/C=C/Br | > 500 |  | > 500 |  |  |  |  |  | > 500 |  | 
6 | Cc1cn([C@@H]2C[C@H](O)[C@@H](CO)S2)c(=O)[nH]c1=O | > 100 |  | > 100 |  |  |  |  | > 100 | > 100 |  | 
7 | Nc1nc2c(ncn2COCCO)c(=O)[nH]1 [ACYCLOVIR] | 1.3 (≈ 0.293 µg/mL) |  | 1.8 (≈ 0.405 µg/mL) |  |  |  |  | > 500 |  |  | 100 (≈ 22.5 µg/mL)
